Assay results collected from several papers.
Protocols differ between the studies behind these lines.
BCHE: Cholinesterase (BCHE, Equus caballus, UniProt P81908)
Tyrosine-protein phosphatase YopH: Tyrosine-protein phosphatase YopH (Yersinia enterocolitica, UniProt P15273)

SMILES	target	assay	setting	endpoint	value
COc1ncccc1-c1cnn2ccc(N3CCN(C(=O)OC(C)C)CC3)nc12	Serine/threonine-protein kinase MRCK alpha (CDC42BPA, Homo sapiens, UniProt Q5VT25)	binding, competition with immobilised ligand	1 µM	remaining binding	72%
C#Cc1n[nH]c2c(-c3cn(C(C)c4ccccn4)c(=O)[nH]c3=O)cc(F)cc12 (centres unmarked)	Mitogen-activated protein kinase kinase kinase 9 (MAP3K9, Homo sapiens, UniProt P80192)	enzyme activity, inhibitor	1 µM	inhibition	5%
COc1cc2c(cc1OC)C(=O)N(CC1CCN(CC3CCNC3)CC1)C2 (centres unmarked)	BCHE	enzyme activity, inhibitor, Ellman	1 µM	inhibition	-13.6%
Nc1ncc(-c2nc(N3CCOCC3)nc(N3CCOCC3)n2)c(C(F)F)n1	Ribosomal protein S6 kinase alpha-3, C-terminal kinase domain (RPS6KA3, Homo sapiens, UniProt P51812)	binding, competition with immobilised ligand	10 µM	remaining binding	84%
[O]=[V]([S]c1cccc[n+]1[O-])[S]c1cccc[n+]1[O-]	Tyrosine-protein phosphatase YopH	enzyme activity, inhibitor	25 µM	inhibition	99.5%
CCN(CC)CCCC[C@H](NC(=O)[C@H](CC(C)C)NC(=O)[C@H](C)NC(=O)[C@H](Cc1ccccc1)NC(=O)c1ccc(C(C)(C)C)cc1)C(=O)N[C@@H](CO)C(=O)OC	Transcription initiation factor TFIID subunit 1, BD2 (TAF1, Homo sapiens, UniProt P21675)	thermal stability, DSF	25 µM	ΔTm	0.62 °C
O=S(=O)([O-])[O-].[O]=[V+2]	Tyrosine-protein phosphatase YopH	enzyme activity, inhibitor	25 µM	inhibition	99.7%
COc1cc2c(cc1OC)C(=O)N(Cc1ccc(-c3cccs3)nc1)C2	BCHE	enzyme activity, inhibitor, Ellman	1 µM	inhibition	-2%
